Tests used:
[1] = Inhibition of bovine brain tubulin assembly preincubated for 15 mins followed by GTP addition measured for 20 mins by spectrophotometric method; parameters: species or system Bos taurus
Chorioallantoic membrane = test: Antiangiogenic activity in Leghorn chicken egg chorioallantoic membrane assessed as inhibition of human VEGF-165/bFGF-induced blood vessels formation measured after 40 hrs by microscopic method; type: functional, tissue-based; settings: Gallus gallus
A-431 = test: Cytotoxicity against human A431 cells; type: functional, cell-based
HeLa = test: Growth inhibition of human HeLa cells measured after 96 hrs by sulforhodamine B assay; type: functional, cell-based
Method in brief: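 Exposed 96 h to varying compound concentrations in 0.5% DMSO. Cell protein measured by sulforhodamine B; IC50 = concentration halving the increase in cell protein versus untreated cultures.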

Row | IC50 [1] | IC50 (HeLa) | SMILES | IC50 (Chorioallantoic membrane) | IC50 (A-431)
1 | > 20 µM | – | COc1ccc(N(C)c2nc(N)nc3c(Cc4ccccc4)c[nH]c23)cc1 | 2.3 µM | 0.7 µM
2 | > 20 µM | – | COc1ccc2c(c1)CCN2c1nc(C)nc2c(Cc3ccccc3)c[nH]c12 | – | –
3 | 13 µM | – | COc1ccc2c(c1)CCCN2c1nc(N)nc2c(Cc3ccccc3)c[nH]c12 | – | –
4 | – | 0.06 µM | COc1ccc2c(c1)CCCN2c1nc(C)nc2c(Cc3ccccc3)cn(C)c12 | – | –
